Measured values taken from ChEMBL document CHEMBL1140960, “Synthesis of amide and urea derivatives of benzothiazole as Raf-1 inhibitor” (2008).
Converted amounts (≈) assume the structure as drawn. The source made the active and inactive calls. The rule behind the calls is not given here.

Key:
[1] = test system: SK-HEP1; test: Antiproliferative activity against human SKHEP1 cells by SRB assay; format: functional
In short: (§1)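 Cells from exponential-phase cultures were trypsinized, counted and plated. Fixation used cold 10% TCA for 1 h at 4 °C, then water washes. Staining was 0.1% SRB in 1% acetic acid for at least 15 min, followed by 1% acetic acid rinses. Dye was solubilized in 10 mM unbuffered Tris base and absorbance read at 540 nm.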

[2] = test system: MDA-MB-231; test: Antiproliferative activity against human MDA-MB-231 cells by SRB assay; format: functional
In short: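 Trypsinized exponential-phase cells were plated at densities chosen for exponential growth over a 5-day assay. Cells were fixed with cold 10% TCA for 1 h at 4 °C, water-washed, stained at least 15 min with 0.1% SRB in 1% acetic acid, and rinsed with 1% acetic acid. Bound dye was solubilized in 10 mM unbuffered Tris base and OD read at 540 nm.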

[3] = test system: NUGC-3; test: Antiproliferative activity against human NUGC3 cells by SRB assay; format: functional; in short: as §1
[4] = molecular target: RAF proto-oncogene serine/threonine-protein kinase (Homo sapiens) (UniProt P04049); test: Inhibition of Raf1 at 50 uM by liquid scintillation counting
RAF proto-oncogene serine/threonine-protein kinase (Homo sapiens), sequence (P04049 whole entry): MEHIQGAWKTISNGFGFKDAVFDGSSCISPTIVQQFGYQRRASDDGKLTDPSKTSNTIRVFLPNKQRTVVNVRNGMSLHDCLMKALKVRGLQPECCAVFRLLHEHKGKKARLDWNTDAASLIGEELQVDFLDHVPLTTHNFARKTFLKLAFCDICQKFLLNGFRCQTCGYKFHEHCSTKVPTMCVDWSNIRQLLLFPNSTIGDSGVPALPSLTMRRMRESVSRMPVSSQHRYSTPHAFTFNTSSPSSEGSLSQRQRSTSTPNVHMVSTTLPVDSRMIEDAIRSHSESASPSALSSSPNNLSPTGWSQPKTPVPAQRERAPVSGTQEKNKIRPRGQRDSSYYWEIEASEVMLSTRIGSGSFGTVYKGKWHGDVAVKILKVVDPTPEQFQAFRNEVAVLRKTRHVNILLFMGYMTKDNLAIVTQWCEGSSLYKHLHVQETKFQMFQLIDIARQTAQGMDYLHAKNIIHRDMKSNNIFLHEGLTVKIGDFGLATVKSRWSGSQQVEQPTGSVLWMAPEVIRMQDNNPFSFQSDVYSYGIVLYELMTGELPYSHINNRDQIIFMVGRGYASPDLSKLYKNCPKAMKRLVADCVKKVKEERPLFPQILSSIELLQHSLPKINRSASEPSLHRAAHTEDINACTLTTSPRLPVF
In short: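 Raf-1 and its substrate MEK were diluted together in buffer (20 mM MOPS pH 7.2, 25 mM β-glycerol phosphate, 5 mM EGTA, 1 mM orthovanadate, 1 mM DTT), with compound in 1% final DMSO. Reaction was started with [γ-33P]ATP (1000–3000 dpm/pmol) and run at 32 °C, usually 22 min. Samples went to phosphocellulose mats, were washed with 1% phosphoric acid and counted by scintillation; % inhibition is the mean of three experiments.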

Row | Compound | GI50 [1] | GI50 [2] | GI50 [3] | Activity [4] | inhibition [4]
1 | Cc1cc(C)c2sc(NC(=O)c3ccc([N+](=O)[O-])cc3)nc2c1 | 1.74 µg/mL (≈ 5.32 µM) | 0.29 µg/mL (≈ 0.886 µM) | 1.32 µg/mL (≈ 4.03 µM) | inactive | –
2 | Cc1ccc2nc(NC(=O)Nc3cccc([N+](=O)[O-])c3)sc2c1 | > 10 µg/mL | > 10 µg/mL | > 10 µg/mL | – | –
3 | COc1ccc(C(=O)Nc2nc3cc(OC)ccc3s2)cc1 | > 10 µg/mL | > 10 µg/mL | > 10 µg/mL | – | –
4 | O=C(Nc1ccccc1)Nc1nc2ccc(F)cc2s1 | > 10 µg/mL | > 10 µg/mL | > 10 µg/mL | – | –
5 | Cc1cc2nc(NC(=O)Nc3ccccc3C)sc2cc1C | 0.18 µg/mL (≈ 0.578 µM) | 0.1 µg/mL (≈ 0.321 µM) | 0.18 µg/mL (≈ 0.578 µM) | – | 14.9%
6 | COc1ccc(C(=O)Nc2nc3cc(C)cc(C)c3s2)cc1 | > 10 µg/mL | 1.03 µg/mL (≈ 3.3 µM) | > 10 µg/mL | – | –
7 | COc1ccc2nc(NC(=O)c3ccc(C)cc3)sc2c1 | > 10 µg/mL | > 10 µg/mL | > 10 µg/mL | – | –
8 | Cc1ccc(C(=O)Nc2nc3cc(C)cc(C)c3s2)cc1 | 2.17 µg/mL (≈ 7.32 µM) | 0.44 µg/mL (≈ 1.48 µM) | 2.37 µg/mL (≈ 8 µM) | – | –
9 | COc1cccc2sc(NC(=O)c3ccc(C)cc3)nc12 | 2.01 µg/mL (≈ 6.74 µM) | 0.86 µg/mL (≈ 2.88 µM) | > 10 µg/mL | – | 37%
10 | O=C(Nc1nc2ccc(F)cc2s1)Nc1ccccc1F | > 10 µg/mL | > 10 µg/mL | > 10 µg/mL | – | –
11 | O=C(Nc1nc2ccc(C(F)(F)F)cc2s1)c1ccc([N+](=O)[O-])cc1 | > 10 µg/mL | > 10 µg/mL | > 10 µg/mL | – | –
12 | O=C(Nc1cccc([N+](=O)[O-])c1)Nc1nc2ccc(Cl)cc2s1 | 2.21 µg/mL (≈ 6.34 µM) | 0.82 µg/mL (≈ 2.35 µM) | 1.03 µg/mL (≈ 2.95 µM) | inactive | –
13 | O=C(Nc1cccc([N+](=O)[O-])c1)Nc1nc2ccc(F)cc2s1 | 1.96 µg/mL (≈ 5.9 µM) | 0.89 µg/mL (≈ 2.68 µM) | 0.83 µg/mL (≈ 2.5 µM) | – | 7.9%
14 | Cc1cc(C)c2sc(NC(=O)c3ccc(C#N)cc3)nc2c1 | 1.18 µg/mL (≈ 3.84 µM) | 0.48 µg/mL (≈ 1.56 µM) | 0.62 µg/mL (≈ 2.02 µM) | inactive | –
15 | O=C(Nc1nc2ccc([N+](=O)[O-])cc2s1)c1ccc(C(F)(F)F)cc1 | 2.1 µg/mL (≈ 5.72 µM) | 1.89 µg/mL (≈ 5.15 µM) | 1.65 µg/mL (≈ 4.49 µM) | – | –
16 | COc1ccc2sc(NC(=O)c3ccc(C(F)(F)F)cc3)nc2c1 | > 10 µg/mL | > 10 µg/mL | > 10 µg/mL | – | –
17 | COc1ccc(NC(=O)Nc2nc3ccc(F)cc3s2)cc1 | > 10 µg/mL | > 10 µg/mL | > 10 µg/mL | – | –
18 | COc1cccc2c1C(=O)c1c(O)c3c(c(O)c1C2=O)C[C@@](O)(C(=O)CO)C[C@@H]3O[C@H]1C[C@H](N)[C@H](O)[C@H](C)O1 [DOXORUBICIN] | 0.07 µg/mL (≈ 0.129 µM) | 0.39 µg/mL (≈ 0.718 µM) | 0.11 µg/mL (≈ 0.202 µM) | – | –
19 | Cc1ccccc1NC(=O)Nc1nc2ccc(F)cc2s1 | > 10 µg/mL | > 10 µg/mL | > 10 µg/mL | – | –
20 | COc1ccc2sc(NC(=O)c3ccc(C)cc3)nc2c1 | > 10 µg/mL | > 10 µg/mL | > 10 µg/mL | – | –
21 | COc1ccc2sc(NC(=O)c3ccc(C#N)cc3)nc2c1 | > 10 µg/mL | > 10 µg/mL | > 10 µg/mL | – | –
22 | COc1cccc2sc(NC(=O)c3ccc([N+](=O)[O-])cc3)nc12 | > 10 µg/mL | > 10 µg/mL | > 10 µg/mL | – | –
23 | COc1cccc2sc(NC(=O)c3ccc(C#N)cc3)nc12 | > 10 µg/mL | > 10 µg/mL | > 10 µg/mL | – | –
24 | Cc1cc(C)c2sc(NC(=O)c3ccc(C(F)(F)F)cc3)nc2c1 | 1.36 µg/mL (≈ 3.88 µM) | 0.45 µg/mL (≈ 1.28 µM) | 1.4 µg/mL (≈ 4 µM) | inactive | –
25 | COc1ccc2sc(NC(=O)c3ccc([N+](=O)[O-])cc3)nc2c1 | > 10 µg/mL | > 10 µg/mL | > 10 µg/mL | – | –
26 | COc1cccc2sc(NC(=O)c3ccc(C(F)(F)F)cc3)nc12 | > 10 µg/mL | > 10 µg/mL | > 10 µg/mL | – | –
27 | COc1ccc(C(=O)Nc2nc3c(OC)cccc3s2)cc1 | 2.11 µg/mL (≈ 6.71 µM) | 1.25 µg/mL (≈ 3.98 µM) | 3.46 µg/mL (≈ 11 µM) | – | 7.8%
